Values after ≈ are worked out from the molar mass of the structure shown.
Legend:
Assay type in all cases: functional
Aspergillus fumigatus = assay: Minimum inhibitory concentration (MIC) to Aspergillus fumigatus after 48 hr; details: Aspergillus fumigatus, 48 h; read-out: MIC
How it was run: (§1)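 Antifungal susceptibility read visually; MIC taken as lowest drug concentration giving 90–100% inhibition of visible growth relative to drug-free controls, read over 48 h, or after 24 h where footnoted. Organisms: C. parapsilosis, C. albicans, Cryptococcus neoformans, C. glabrata, Aspergillus fumigatus, Aspergillus flavus.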

Aspergillus flavus = assay: Minimum inhibitory concentration (MIC) against Aspergillus flavus after 24 hours; details: Aspergillus flavus, 24 h; read-out: MIC; how it was run: as §1
Nakaseomyces glabratus = assay: Minimum inhibitory concentration (MIC) to Candida glabrata after 48 hours; details: Nakaseomyces glabratus, 48 h; read-out: MIC; how it was run: as §1
Candida parapsilosis = assay: Minimum inhibitory concentration (MIC) to Candida parapsilosis after 48 hr; details: Lodderomyces parapsilosis, 48 h; read-out: MIC; how it was run: as §1
Candida albicans = assay: Minimum inhibitory concentration (MIC) to Candida albicans after 48 hr; how it was run: as §1
Cryptococcus neoformans = assay: Minimum inhibitory concentration against Cryptococcus neoformans after 48 hours; how it was run: as §1

SMILES	MIC (Aspergillus fumigatus) [µg/mL]	MIC (Aspergillus flavus) [µg/mL]	MIC (Nakaseomyces glabratus) [µg/mL]	MIC (Candida parapsilosis) [µg/mL]	MIC (Candida albicans) [µg/mL]	MIC (Cryptococcus neoformans) [µg/mL]
CC(C)C1=CC2CC3(C=O)[C@@H]4CC[C@@H](C)[C@H]4CC2(CO[C@H]2CN(C4C=CCCC4)[C@H](C)CO2)[C@]13C(=O)O (some centres undefined)	> 128	> 128	8 (≈ 15.6 µM)	> 128	2 (≈ 3.91 µM)	> 128
CC(C)C1=CC2CC3(C=O)[C@@H]4CC[C@@H](C)[C@H]4CC2(CO[C@H]2CN(CC4CC4)[C@H](C)CO2)[C@]13C(=O)O	> 128	> 128	8 (≈ 16.5 µM)	> 128	2 (≈ 4.12 µM)	> 128
C=C(Cl)CN1C[C@H](OCC23C[C@@H]4[C@H](C)CC[C@H]4C4(C=O)CC2C=C(C(C)C)[C@@]34C(=O)O)O[C@H](C)[C@H]1C	64 (≈ 123 µM)	1 (≈ 1.92 µM)	0.25 (≈ 0.481 µM)	8 (≈ 15.4 µM)	< 0.06	0.5 (≈ 0.961 µM)
C=C(Cl)CN1C[C@H](OCC23C[C@@H]4[C@H](C)CC[C@H]4C4(C=O)CC2C=C(C(C)C)[C@@]34C(=O)O)OCC12CCCC2	8 (≈ 14.6 µM)	0.125 (≈ 0.229 µM)	0.015 (≈ 0.0275 µM)	0.5 (≈ 0.916 µM)	< 0.008	< 0.008
CC(C)C1=CC2CC3(C=O)[C@@H]4CC[C@@H](C)[C@H]4CC2(CO[C@H]2CN(CC=C(Cl)Cl)[C@H](C)CO2)[C@]13C(=O)O	> 128	> 128	< 0.06	32 (≈ 59.2 µM)	< 0.06	16 (≈ 29.6 µM)
C=C(Cl)CN1C[C@H](OCC23C[C@@H]4[C@H](C)CC[C@H]4C4(C=O)CC2C=C(C(C)C)[C@@]34C(=O)O)OC[C@H]1CO	> 128	> 128	1 (≈ 1.92 µM)	128 (≈ 245 µM)	0.5 (≈ 0.958 µM)	2 (≈ 3.83 µM)
CC(C)=CCN1C[C@H](OCC23C[C@@H]4[C@H](C)CC[C@H]4C4(C=O)CC2C=C(C(C)C)[C@@]34C(=O)O)OC[C@H]1C	> 128	> 128	8 (≈ 16 µM)	> 128	0.25 (≈ 0.5 µM)	> 128
C=CC(=O)N1C[C@H](OCC23C[C@@H]4[C@H](C)CC[C@H]4C4(C=O)CC2C=C(C(C)C)[C@@]34C(=O)O)OC[C@H]1C	> 128	> 128	64 (≈ 132 µM)	> 128	8 (≈ 16.5 µM)	128 (≈ 264 µM)
C=CCN1C[C@H](OCC23C[C@@H]4[C@H](C)CC[C@H]4C4(C=O)CC2C=C(C(C)C)[C@@]34C(=O)O)OC[C@H]1C	> 128	> 128	0.25 (≈ 0.53 µM)	64 (≈ 136 µM)	0.125 (≈ 0.265 µM)	128 (≈ 271 µM)
C=C(Cl)CON1C[C@H](OCC23C[C@@H]4[C@H](C)CC[C@H]4C4(C=O)CC2C=C(C(C)C)[C@@]34C(=O)O)OC[C@H]1C	> 128	> 128	2 (≈ 3.83 µM)	> 128	0.125 (≈ 0.239 µM)	1 (≈ 1.92 µM)
C=C(Br)CN1C[C@H](OCC23C[C@@H]4[C@H](C)CC[C@H]4C4(C=O)CC2C=C(C(C)C)[C@@]34C(=O)O)OC[C@H]1C	128 (≈ 233 µM)	4 (≈ 7.27 µM)	0.125 (≈ 0.227 µM)	4 (≈ 7.27 µM)	< 0.06	< 0.06
CC(C)C1=CC2CC3(C=O)[C@@H]4CC[C@@H](C)[C@H]4CC2(CO[C@H]2CN(S(=O)(=O)C4CC4)[C@H](C)CO2)[C@]13C(=O)O	> 128	> 128	128 (≈ 239 µM)	> 128	32 (≈ 59.7 µM)	> 128
C=C(C)CN1C[C@H](OCC23C[C@@H]4[C@H](C)CC[C@H]4C4(C=O)CC2C=C(C(C)C)[C@@]34C(=O)O)OC[C@H]1C	> 128	8 (≈ 16.5 µM)	0.125 (≈ 0.257 µM)	8 (≈ 16.5 µM)	< 0.06	0.125 (≈ 0.257 µM)
CC(C)C1=CC2CC3(C=O)[C@@H]4CC[C@@H](C)[C@H]4CC2(CO[C@H]2CN[C@H](C)CO2)[C@]13C(=O)O	> 128	> 128	64 (≈ 148 µM)	> 128	8 (≈ 18.5 µM)	> 128
CC(C)CN1C[C@H](OCC23C[C@@H]4[C@H](C)CC[C@H]4C4(C=O)CC2C=C(C(C)C)[C@@]34C(=O)O)OC[C@H]1C	> 128	> 128	1 (≈ 2.05 µM)	> 128	< 0.06	32 (≈ 65.6 µM)
C=C(C#N)CN1C[C@H](OCC23C[C@@H]4[C@H](C)CC[C@H]4C4(C=O)CC2C=C(C(C)C)[C@@]34C(=O)O)OC[C@H]1C	> 128	128 (≈ 258 µM)	1 (≈ 2.01 µM)	> 128	0.25 (≈ 0.503 µM)	4 (≈ 8.05 µM)
CC(C)C1=CC2CC3(C=O)[C@@H]4CC[C@@H](C)[C@H]4CC2(CO[C@H]2CN(Cc4ccccc4Cl)[C@H](C)CO2)[C@]13C(=O)O	> 128	> 128	1 (≈ 1.8 µM)	> 128	< 0.06	4 (≈ 7.19 µM)
CC(C)C1=CC2CC3(C=O)[C@@H]4CC[C@@H](C)[C@H]4CC2(CO[C@H]2CN(c4ccc(Cl)s4)[C@H](C)CO2)[C@]13C(=O)O	> 128	> 128	0.125 (≈ 0.228 µM)	> 128	< 0.06	2 (≈ 3.65 µM)
CC(C)C1=CC2CC3(C=O)[C@@H]4CC[C@@H](C)[C@H]4CC2(CO[C@H]2CN(CC=C(F)F)[C@H](C)CO2)[C@]13C(=O)O	> 128	> 128	1 (≈ 1.97 µM)	64 (≈ 126 µM)	0.125 (≈ 0.246 µM)	64 (≈ 126 µM)
C=C(Cl)CN1C[C@H](OCC23C[C@@H]4[C@H](C)CC[C@H]4C4(C=O)CC2C=C(C(C)C)[C@@]34C(=O)O)OC[C@H]1C(F)(F)F	> 128	> 128	1 (≈ 1.79 µM)	> 128	< 0.06	> 128
C=C(Cl)CN1C[C@H](OCC23C[C@@H]4[C@H](C)CC[C@H]4C4(C=O)CC2C=C(C(C)C)[C@@]34C(=O)O)O[C@@H]2CCC[C@H]21	64 (≈ 120 µM)	4 (≈ 7.52 µM)	0.125 (≈ 0.235 µM)	4 (≈ 7.52 µM)	< 0.06	0.25 (≈ 0.47 µM)
COc1ccc(CN2C[C@H](OCC34C[C@@H]5[C@H](C)CC[C@H]5C5(C=O)CC3C=C(C(C)C)[C@@]45C(=O)O)OC[C@H]2C)cc1	> 128	> 128	< 0.06	4 (≈ 7.25 µM)	< 0.06	0.5 (≈ 0.906 µM)
CC(C)C1=CC2CC3(C=O)[C@@H]4CC[C@@H](C)[C@H]4CC2(CO[C@H]2CN(C/C=C\Cl)[C@H](C)CO2)[C@]13C(=O)O	> 128	> 128	1 (≈ 1.98 µM)	> 128	0.125 (≈ 0.247 µM)	128 (≈ 253 µM)
CC(C)C1=CC2CC3(C=O)[C@@H]4CC[C@@H](C)[C@H]4CC2(CO[C@H]2CN(C/C=C\Br)[C@H](C)CO2)[C@]13C(=O)O	> 128	> 128	1 (≈ 1.82 µM)	> 128	< 0.06	> 128

— ChEMBL document CHEMBL1136700, “Identification of a broad-spectrum azasordarin with improved pharmacokinetic properties” (Bioorg Med Chem Lett, 2003)
